{"data": "Results from different studies", "target": "Tyrosine-protein kinase Fyn (FYN, Homo sapiens, UniProt P06241)", "note": "Lines come from different studies, so protocols differ."}
{"Compound": "O=C(Nc1cnn(-c2csc(C(=O)NC3COC3)c2)c1)Nc1ccccc1Cl", "effect on": "enzyme activity", "mode": "inhibitor", "tested at": "5 µM", "quantity": "remaining activity", "result": "97.8%"}
{"Compound": "Cc1ccc(C(=O)Nc2ccc(CN3CCN(C)CC3)c(C(F)(F)F)c2)cc1C#Cc1cnc2cccnn12", "effect on": "enzyme activity", "mode": "inhibitor", "tested at": "23.5 nM", "quantity": "remaining activity", "result": "28%"}
{"Compound": "N#CCCc1ccc2c(c1)-c1[nH]c3ccc([N+](=O)[O-])cc3c1CC(=O)N2", "effect on": "cell-free assay", "tested at": "0.5 µM", "quantity": "remaining signal", "result": "52.2%"}
{"Compound": "CNCc1ccc(-c2cc(-c3nc(-c4ccc(S(=O)(=O)C(C)C)cc4)cnc3N)on2)cc1", "effect on": "enzyme activity", "mode": "inhibitor", "tested at": "2 µM", "quantity": "inhibition", "result": "27%"}
{"Compound": "COc1ccc2cc(OCC3(C(=O)O)CN(C(=O)c4ccc(F)cc4)C3)ccc2c1", "effect on": "cell-free assay", "technique": "competition with immobilised ligand", "tested at": "1 µM", "quantity": "remaining binding", "result": "100%"}
{"Compound": "CCN(CC)CCNC(=O)c1c(C)[nH]c(/C=C2\\C(=O)Nc3ccc(Cl)cc32)c1C", "effect on": "enzyme activity", "mode": "inhibitor", "tested at": "0.5 µM", "quantity": "remaining activity", "result": "28.4%"}
{"Compound": "CCOC(=O)c1cc2cc(-c3cc(C(=O)NCc4ccc(C(=O)O)cc4)nn3C)ccc2[nH]1", "effect on": "cell-free assay", "technique": "competition with immobilised ligand", "tested at": "0.1 µM", "quantity": "remaining binding", "result": "100%"}
{"Compound": "Cc1sc(C(=O)NC2COC2)cc1-n1cc(NC(=O)Nc2c(F)cccc2Cl)cn1", "effect on": "enzyme activity", "mode": "inhibitor", "tested at": "10 µM", "quantity": "remaining activity", "result": "99.8%"}
{"Compound": "Cn1cnc(Br)c1C1=CN(c2ncnc3[nH]cnc23)CCS1", "effect on": "enzyme activity", "mode": "inhibitor", "technique": "radiometric", "tested at": "50 nM", "quantity": "inhibition", "result": "21.6%"}
{"Compound": "CN(C(=O)c1ccccc1)c1cc(N(C)c2ccc3c(c2)CCc2ccc(C(=O)NCCN4CCOCC4)cc2C3=O)ccc1F", "effect on": "cell-free assay", "technique": "competition with immobilised ligand", "tested at": "1 µM", "quantity": "remaining binding", "result": "61%"}
{"Compound": "COc1cc(OC)c(C=C2C(O)=Nc3ccccc32)c(OC)c1", "effect on": "cell-free assay", "mode": "inhibitor", "tested at": "0.5 µM", "quantity": "remaining signal", "result": "100%"}
{"Compound": "CNC(=O)c1cc(Oc2ccc(NC(=O)Nc3ccc(Cl)c(C(F)(F)F)c3)cc2)ccn1", "effect on": "enzyme activity", "mode": "inhibitor", "tested at": "10 µM", "quantity": "inhibition", "result": "44%"}
{"Compound": "c1ccc(CNc2nc(N3CCOc4ccccc43)nc3c2CCCC3)cc1", "effect on": "target engagement in cells", "mode": "inhibitor", "technique": "chemoproteomics", "tested at": "20 mM", "quantity": "inhibition", "result": "-18%"}
{"Compound": "COc1ccc2c(O[C@@H]3C[C@H]4C(=O)N[C@]5(C(=O)O)CC5/C=C\\CCCCC[C@H](NC(=O)OC5CCCC5)C(=O)N4C3)cc(-c3csc(NC(=O)C(C)C)n3)nc2c1C (stereo partly shown)", "effect on": "cell-free assay", "technique": "competition with immobilised ligand", "tested at": "1 µM", "quantity": "remaining binding", "result": "100%"}
{"Compound": "COc1cc2ncnc(Nc3ccc(Oc4ccccc4)cc3C)c2cc1OC", "effect on": "enzyme activity", "mode": "inhibitor", "tested at": "1 µM", "quantity": "inhibition", "result": "83%"}
{"Compound": "CCN(CC)c1ccc(C2=NNC(=O)CC2C)cc1[N+](=O)[O-] (stereo not shown)", "effect on": "enzyme activity", "mode": "inhibitor", "tested at": "10 µM", "quantity": "remaining activity", "result": "110%"}
{"Compound": "C[S+]([O-])c1ccc(-c2nc(-c3ccncc3)c(-c3ccc(F)cc3)[nH]2)cc1 (stereo not shown)", "effect on": "cell-free assay", "tested at": "0.5 µM", "quantity": "remaining signal", "result": "89.8%"}
{"Compound": "CNC(=O)Nc1ccc2c(c1)[C@@]1(CC2)OC(=O)N(CC(=O)N(Cc2ccc(F)cc2)[C@@H](C)C(F)(F)F)C1=O", "effect on": "cell-free assay", "technique": "competition with immobilised ligand", "tested at": "1 µM", "quantity": "remaining binding", "result": "79%"}
{"Compound": "CC/C(=N\\NC(=O)NCc1cccc(O)c1)c1ccc(O)c(C)c1O", "effect on": "enzyme activity", "mode": "inhibitor", "tested at": "0.1 µM", "quantity": "inhibition", "result": "0.5%"}
{"Compound": "Cc1ccc(NC(=O)c2ccc(C)c(C(F)(F)F)c2)cc1C#Cc1nn(C2CCC(O)CC2)c2ncnc(N)c12 (stereo not shown)", "effect on": "cell-free assay", "tested at": "10 µM", "quantity": "remaining signal", "result": "0%"}
{"Compound": "CCCCNc1ncc2c(-c3ccc(F)cc3)nn(C[C@H]3CC[C@H](N)CC3)c2n1", "effect on": "target engagement in cells", "mode": "inhibitor", "technique": "chemoproteomics", "tested at": "20 mM", "quantity": "inhibition", "result": "> 96%"}
{"Compound": "O=C1NC(=O)c2cc(Nc3ccc(F)cc3)c(Nc3ccc(F)cc3)cc21", "effect on": "cell-free assay", "tested at": "0.5 µM", "quantity": "remaining signal", "result": "99.4%"}
{"Compound": "CCN(CC)CCNC(=O)c1c(C)[nH]c(/C=C2\\C(=O)Nc3ccc(F)cc32)c1C", "effect on": "enzyme activity", "mode": "inhibitor", "tested at": "0.3 µM", "quantity": "inhibition", "result": "35%"}
{"Compound": "O=c1nc(-c2ccccn2)sc2ccccc12", "effect on": "binding", "technique": "competition with immobilised ligand", "tested at": "1 µM", "quantity": "remaining binding", "result": "100%"}
{"Compound": "c1nc2c(Nc3ccc4c(c3)OCCO4)nc(Nc3ccc4c(c3)OCCO4)nc2[nH]1", "effect on": "enzyme activity", "mode": "inhibitor", "tested at": "10 µM", "quantity": "activity vs control", "result": "8.7%"}
{"Compound": "CC(C)(C)c1nc2c(s1)c1nc(N)ncc1c1ccc(NS(=O)(=O)c3c(F)cccc3F)c(F)c12", "effect on": "enzyme activity", "mode": "inhibitor", "technique": "radiometric", "tested at": "1 µM", "quantity": "remaining activity", "result": "97%"}
{"Compound": "CCCS(=O)(=O)Nc1ccc(F)c(C(=O)c2c[nH]c3ncc(-c4ccc(Cl)cc4)cc23)c1F", "effect on": "enzyme activity", "mode": "inhibitor", "tested at": "1 µM", "quantity": "inhibition", "result": "< 20%"}
{"Compound": "CNC(=O)Nc1ccc2c(c1)CC[C@@]21OC(=O)N(CC(=O)N(Cc2ccc(F)cc2)[C@@H](C)C(F)(F)F)C1=O", "effect on": "cell-free assay", "technique": "competition with immobilised ligand", "tested at": "1 µM", "quantity": "remaining binding", "result": "100%"}
{"Compound": "COc1cc(Cl)c(C(=O)N[C@@H](CN[C@H]2CC[C@@H](N)CC2)Cc2ccc(C#N)cc2)cc1-c1ccc(CN[C@H](C)c2ccc(C)cc2)o1", "effect on": "enzyme activity", "mode": "inhibitor", "tested at": "1 µM", "quantity": "remaining activity", "result": "104%"}
{"Compound": "C#Cc1cccc(Nc2ncnc3cc(OCCOC)c(OCCOC)cc23)c1", "effect on": "cell-free assay", "tested at": "0.5 µM", "quantity": "remaining signal", "result": "94.7%"}
{"Compound": "Cc1nc(Cc2cccc(C(F)(F)F)c2)sc1-c1ccc(C(N)=O)nc1", "effect on": "cell-free assay", "technique": "competition with immobilised ligand", "tested at": "1 µM", "quantity": "remaining binding", "result": "100%"}
